Experimental data from ChEMBL document CHEMBL1121816, “Adrenoceptor blocking agents. Compounds related to metoprolol” (1981).

Legend:
[1] = target: Beta-1 adrenergic receptor (Homo sapiens) (UniProt P08588); assay: Intrinsic activity of compound against beta-1-adrenergic receptor given as percent of maximal heart rate by iv injection of supramaximal doses of isoprenaline (IPR); format: functional, organism-based; conditions: Felis catus
[2] = organism: Felis catus; assay: Antagonistic effect of compound on peripheral vascular resistance was measured as KB in cats; format: functional
Procedure, shortened: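 Reserpinized (5 mg/kg, 18 h prior), pentobarbital-anesthetized, vagotomized, ventilated cats. One hind leg perfused with the animal's own blood via the femoral artery at a constant flow above 10 mL/min; resistance read as perfusion pressure. Compound infused iv for 10 min in five stepwise concentrations, each followed by ia isoprenaline at about 80%-maximal dose. KB assumes competitive antagonism.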

[3] = target: Beta-1 adrenergic receptor (Homo sapiens) (UniProt P08588); assay: Agonistic effect of compound against beta-1-adrenergic receptor given as geometric mean (KA) of effect on heart rate; format: functional; conditions: Felis catus
Procedure, shortened: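 Cats of either sex (2.6–3.2 kg), starved 24 h, given reserpine 5 mg/kg 18 h before; pentobarbital 30 mg/kg ip, then 0.1 mg/min/kg infusion; ventilated, bilaterally vagotomized. Heart rate triggered from carotid pressure. Compound infused iv for 10 min at 1.0 mL/min in five rising concentrations. KA taken as the dose giving a semimaximal heart-rate increase.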

Chain of Beta-1 adrenergic receptor (Homo sapiens) (P08588 whole entry, looked up, the tested form may be a part): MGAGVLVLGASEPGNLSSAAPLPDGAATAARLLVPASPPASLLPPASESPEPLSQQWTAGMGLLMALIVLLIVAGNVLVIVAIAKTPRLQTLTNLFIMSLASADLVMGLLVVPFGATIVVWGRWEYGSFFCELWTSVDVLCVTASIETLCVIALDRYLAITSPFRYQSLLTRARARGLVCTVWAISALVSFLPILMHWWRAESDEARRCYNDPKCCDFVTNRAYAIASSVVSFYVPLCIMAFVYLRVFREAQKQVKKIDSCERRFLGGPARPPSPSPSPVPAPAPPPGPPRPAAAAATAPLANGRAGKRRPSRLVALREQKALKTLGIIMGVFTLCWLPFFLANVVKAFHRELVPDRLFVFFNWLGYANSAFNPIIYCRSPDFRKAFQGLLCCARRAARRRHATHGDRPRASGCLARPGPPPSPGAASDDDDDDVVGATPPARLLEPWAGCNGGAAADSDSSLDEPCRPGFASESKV

| SMILES | Intrinsic activity [1] [%] | KB [2] [µM/kg] | KA [3] [µM/kg] |
| --- | --- | --- | --- |
| COc1ccc(CCC(O)CNC(C)C)cc1.Cl (stereo unspecified) | 4.5 | 30.8 | – |
| COCCc1ccc(C(O)CNC(C)C)cc1.Cl (stereo unspecified) | 22.5 | 23.6 | 0.536 |
| COc1ccc(OCC(O)CNC(C)C)cc1.Cl (stereo unspecified) | 81.2 | 3.42 | 0.119 |
| COCCc1ccc(OCC(O)CNC(C)C)cc1.Cl (stereo unspecified) | – | 0.87 | – |
| Cc1ccc(OCCC(O)CNC(C)C)cc1.Cl (stereo unspecified) | – | 1.82 | – |
| COCc1ccc(CC(O)CNC(C)C)cc1.Cl (stereo unspecified) | – | 6.1 | – |
